From ChEMBL document CHEMBL1130071, “Pyrrolomorphinans as delta opioid receptor antagonists. The role of steric hindrance in conferring selectivity” (J Med Chem, 1997)

Legend:
[1] = molecular target: Kappa-type opioid receptor (Homo sapiens) (UniProt P41145); assay: Selectivity ratio measured as the delta IC50 to that of kappa IC50 values.; type: functional
[2] = molecular target: Mu-type opioid receptor (Homo sapiens) (UniProt P35372); assay: Selectivity ratio measured as the delta IC50 to that of mu IC50 values.; type: functional
[3] = molecular target: Mu-type opioid receptor (Cavia porcellus) (UniProt P97266); assay: Agonist activity against guinea pig ileum Opioid receptor mu 1; type: functional, tissue-based
In short: (§1)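 Agonist activity in MVD or GPI preparations; ligands that were not full agonists tested at 1 µM, activity expressed as percent of maximal response.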

[4] = molecular target: Delta-type opioid receptor (Mus musculus) (UniProt P32300); assay: Activity against Opioid receptor delta 1 on electrically stimulated mouse vas deferens using DADLE as agonist; type: functional, tissue-based
In short: (§2)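 Antagonist test in electrically stimulated smooth muscle, DADLE in MVD, morphine or ethylketazocine in GPI: ligand (100 nM) preincubated with the preparation 15 min before agonist testing. IC50 ratio = agonist IC50 with test compound / control IC50 in same preparation; Ke = [antagonist]/(IC50 ratio − 1).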

[5] = molecular target: Kappa-type opioid receptor (Cavia porcellus) (UniProt P41144); assay: Agonist activity against guinea pig ileum kappa receptor relative to ethylketazocine; type: functional, tissue-based; in short: as §1
[6] = molecular target: Delta-type opioid receptor (Mus musculus) (UniProt P32300); assay: Agonist activity in mouse vas deferens assay relative to DADLE; type: functional, tissue-based; in short: as §1
[7] = molecular target: Kappa-type opioid receptor (Mus musculus, UniProt P33534); assay: Binding affinity against Opioid receptor kappa 1 binding in ICR mouse brain membranes using the radioligand [3H]U-69593; type: cell membranes, Membrane
In short: (§3)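 Competition binding on ICR mouse brain membranes using selective radioligands: [3H]naltrindole (δ), [3H]DAMGO (μ), [3H]U69593 (κ). Ki reported as mean ± SEM of at least three determinations.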

[8] = molecular target: Delta-type opioid receptor (Mus musculus, UniProt P32300); assay: Binding affinity against Opioid receptor delta 1 receptor binding in ICR mouse brain membranes using the radioligand [3H]naltrindole; type: cell membranes, Membrane; in short: as §3
[9] = molecular target: Delta-type opioid receptor (Homo sapiens) (UniProt P41143); assay: Selectivity ratio measured as the kappa Ki to that of delta Ki values.
In short: (§4)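 Ki selectivity ratio = Ki at κ or μ (ICR mouse brain membranes, [3H]U69593 or [3H]DAMGO) divided by Ki at δ ([3H]naltrindole competition).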

[10] = molecular target: Delta-type opioid receptor (Homo sapiens) (UniProt P41143); assay: Selectivity ratio measured as the mu Ki to that of delta Ki values.; in short: as §4
Mu-type opioid receptor = Mu-type opioid receptor (Mus musculus, UniProt P42866); assay: Binding affinity against Opioid receptor mu 1 binding in ICR mouse brain membranes using the radioligand [3H][Ala2,Glyol5]enkephalin; type: cell membranes, Membrane; in short: as §3
[11] = molecular target: Mu-type opioid receptor (Cavia porcellus) (UniProt P97266); assay: Activity against mu receptor on electrically stimulated guinea pig ileum using morphine as the standard agonist (Opioid receptor mu 1); type: functional, tissue-based; in short: as §2
[12] = molecular target: Kappa-type opioid receptor (Cavia porcellus) (UniProt P41144); assay: Activity against Opioid receptor kappa 1 on electrically stimulated guinea pig ileum using ethylketazocine as the standard agonist.; type: functional, tissue-based; in short: as §2
[13] = molecular target: Mu-type opioid receptor (Cavia porcellus) (UniProt P97266); assay: Agonist guinea pig ileum (Opioid receptor mu 1); type: functional, tissue-based; in short: as §1
[14] = molecular target: Mu-type opioid receptor (Cavia porcellus) (UniProt P97266); assay: Agonist guinea pig ileum; type: functional, tissue-based; in short: as §1

Chain of Delta-type opioid receptor (P32300 whole entry): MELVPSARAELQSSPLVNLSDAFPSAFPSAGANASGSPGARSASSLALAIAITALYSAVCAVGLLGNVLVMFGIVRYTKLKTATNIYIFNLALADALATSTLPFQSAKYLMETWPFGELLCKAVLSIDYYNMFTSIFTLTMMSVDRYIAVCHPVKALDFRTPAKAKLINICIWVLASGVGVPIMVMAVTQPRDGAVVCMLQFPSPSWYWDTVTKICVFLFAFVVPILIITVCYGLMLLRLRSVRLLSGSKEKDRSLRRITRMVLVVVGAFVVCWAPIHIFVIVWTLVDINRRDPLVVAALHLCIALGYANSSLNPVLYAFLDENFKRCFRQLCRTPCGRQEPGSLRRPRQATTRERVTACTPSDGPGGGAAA
Chain of Delta-type opioid receptor (Mus musculus) (P32300 whole entry): as above
Chain of Kappa-type opioid receptor (P33534 whole entry): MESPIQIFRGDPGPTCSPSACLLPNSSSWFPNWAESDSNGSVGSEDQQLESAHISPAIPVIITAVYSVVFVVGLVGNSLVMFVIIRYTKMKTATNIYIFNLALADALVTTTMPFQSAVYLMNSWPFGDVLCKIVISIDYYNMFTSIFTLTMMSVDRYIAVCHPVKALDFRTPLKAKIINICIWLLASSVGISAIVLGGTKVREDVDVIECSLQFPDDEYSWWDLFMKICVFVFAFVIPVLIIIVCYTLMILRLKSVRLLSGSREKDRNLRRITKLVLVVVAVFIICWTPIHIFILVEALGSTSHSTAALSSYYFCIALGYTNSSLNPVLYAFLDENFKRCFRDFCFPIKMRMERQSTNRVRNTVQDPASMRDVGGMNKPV
Chain of Mu-type opioid receptor (Homo sapiens) (P35372 whole entry): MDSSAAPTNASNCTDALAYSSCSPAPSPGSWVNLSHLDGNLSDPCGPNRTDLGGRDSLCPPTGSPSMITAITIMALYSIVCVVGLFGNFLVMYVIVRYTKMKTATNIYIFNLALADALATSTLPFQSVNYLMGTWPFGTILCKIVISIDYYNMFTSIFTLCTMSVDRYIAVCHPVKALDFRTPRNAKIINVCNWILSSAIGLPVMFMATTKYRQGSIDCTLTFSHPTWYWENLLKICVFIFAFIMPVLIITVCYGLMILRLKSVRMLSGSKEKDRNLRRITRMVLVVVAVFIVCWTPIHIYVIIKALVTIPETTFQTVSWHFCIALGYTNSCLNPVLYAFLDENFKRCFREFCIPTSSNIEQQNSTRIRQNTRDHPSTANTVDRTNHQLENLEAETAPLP
Chain of Kappa-type opioid receptor (Cavia porcellus) (P41144 whole entry): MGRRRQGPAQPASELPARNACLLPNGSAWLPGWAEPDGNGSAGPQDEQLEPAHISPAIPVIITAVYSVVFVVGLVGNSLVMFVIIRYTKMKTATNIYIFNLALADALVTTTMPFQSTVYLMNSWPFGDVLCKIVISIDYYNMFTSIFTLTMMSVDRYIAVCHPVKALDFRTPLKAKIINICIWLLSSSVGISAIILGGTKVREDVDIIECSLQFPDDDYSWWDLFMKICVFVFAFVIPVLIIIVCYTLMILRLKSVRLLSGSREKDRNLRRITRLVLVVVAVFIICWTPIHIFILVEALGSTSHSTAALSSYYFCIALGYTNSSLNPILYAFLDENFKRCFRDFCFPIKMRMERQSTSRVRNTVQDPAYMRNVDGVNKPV
Chain of Mu-type opioid receptor (Cavia porcellus) (P97266 whole entry): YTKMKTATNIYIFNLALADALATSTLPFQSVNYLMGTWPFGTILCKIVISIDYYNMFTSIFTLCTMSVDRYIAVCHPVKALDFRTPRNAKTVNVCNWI
Chain of Delta-type opioid receptor (Homo sapiens) (P41143 whole entry): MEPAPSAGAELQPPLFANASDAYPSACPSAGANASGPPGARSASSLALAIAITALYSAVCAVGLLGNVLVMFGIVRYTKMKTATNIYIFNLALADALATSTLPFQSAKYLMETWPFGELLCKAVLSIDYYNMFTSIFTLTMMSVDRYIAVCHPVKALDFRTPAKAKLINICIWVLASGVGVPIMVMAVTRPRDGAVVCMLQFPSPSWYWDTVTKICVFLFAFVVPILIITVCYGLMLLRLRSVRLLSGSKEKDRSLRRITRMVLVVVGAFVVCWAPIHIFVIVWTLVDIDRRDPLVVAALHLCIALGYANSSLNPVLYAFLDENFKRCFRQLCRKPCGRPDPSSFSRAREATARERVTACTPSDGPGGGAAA
Chain of Mu-type opioid receptor (P42866 whole entry): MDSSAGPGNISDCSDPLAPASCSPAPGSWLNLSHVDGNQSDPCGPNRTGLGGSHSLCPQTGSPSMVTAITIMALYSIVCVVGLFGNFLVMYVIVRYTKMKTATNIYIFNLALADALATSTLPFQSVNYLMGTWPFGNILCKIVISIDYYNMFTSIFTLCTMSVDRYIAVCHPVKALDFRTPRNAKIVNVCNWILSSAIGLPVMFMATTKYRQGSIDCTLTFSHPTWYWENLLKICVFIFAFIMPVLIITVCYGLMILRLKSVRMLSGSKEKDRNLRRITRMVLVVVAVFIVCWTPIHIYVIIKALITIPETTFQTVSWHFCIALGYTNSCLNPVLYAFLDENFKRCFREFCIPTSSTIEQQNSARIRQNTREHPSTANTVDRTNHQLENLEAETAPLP
Chain of Kappa-type opioid receptor (Homo sapiens) (P41145 whole entry): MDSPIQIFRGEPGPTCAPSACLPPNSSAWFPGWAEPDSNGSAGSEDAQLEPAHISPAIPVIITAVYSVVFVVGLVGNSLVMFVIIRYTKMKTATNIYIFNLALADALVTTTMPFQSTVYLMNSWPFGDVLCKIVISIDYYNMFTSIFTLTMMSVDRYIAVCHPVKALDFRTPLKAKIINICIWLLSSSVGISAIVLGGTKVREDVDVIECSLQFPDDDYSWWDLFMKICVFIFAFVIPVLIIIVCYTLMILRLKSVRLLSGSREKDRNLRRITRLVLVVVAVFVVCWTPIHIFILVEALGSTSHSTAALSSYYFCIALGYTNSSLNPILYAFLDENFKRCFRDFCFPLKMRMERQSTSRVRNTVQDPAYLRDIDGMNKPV

Compound	Selectivity ratio [1]	Selectivity ratio [2]	IC50 ratio [3]	Ke [4] [nM]	IC50 ratio [5]	IC50 ratio [6]	Ki [7] [nM]	Ki [8] [nM]	Selectivity ratio [9]	Selectivity ratio [10]	Ki (Mu-type opioid receptor) [nM]	Ke [11] [nM]	Ke [12] [nM]	IC50 ratio [13]	IC50 ratio [14]
O=C1/C(=C/c2ccccc2)C[C@@]2(O)[C@H]3Cc4ccc(O)c5c4[C@@]2(CCN3CC2CC2)[C@H]1O5	18	2.7													
CCCCc1c(CC(C)C)[nH]c2c1C[C@@]1(O)C3Cc4ccc(O)c5c4C1(CCN3CC1CC1)[C@H]2O5 (stereo not given in full)	10	10	0.76	11.4	0.99	9.8									
CCCCc1c(C)[nH]c2c1C[C@@]1(O)C3Cc4ccc(O)c5c4C1(CCN3CC1CC1)[C@H]2O5 (stereo not given in full)	17	8	2.1	6.7	0.95	16.8	39	12	3.3	4.8	57				
Cn1c2c(c3c1[C@@H]1Oc4c(O)ccc5c4C14CCN(CC1CC1)C(C5)[C@]4(O)C3)CCCC2 (stereo not given in full)												158	254		
Oc1ccc2c3c1O[C@H]1c4[nH]c5ccccc5c4C[C@@]4(O)[C@@H](C2)N(CC2CC2)CC[C@]314 [NALTRINDOLE]							355	0.04			6.1				
Cc1[nH]c2c(c1-c1ccccc1)C[C@@]1(O)C3Cc4ccc(O)c5c4C1(CCN3CC1CC1)[C@H]2O5 (stereo not given in full)	1.6	1.6	0.9		0.98	1.6									
Cc1[nH]c2c(c1Cc1ccccc1)C[C@@]1(O)C3Cc4ccc(O)c5c4C1(CCN3CC1CC1)[C@H]2O5 (stereo not given in full)	50	50	1.3	2.1	1.3	50	41	0.35	117	80	28				
CC(C)Cc1[nH]c2c(c1-c1ccccc1)C[C@@]1(O)C3Cc4ccc(O)c5c4C1(CCN3CC1CC1)[C@H]2O5 (stereo not given in full)	0.2	0.2	4.1		1.3	0.76									
Oc1ccc2c3c1O[C@H]1c4[nH]cc(-c5ccccc5)c4C[C@@]4(O)C(C2)N(CC2CC2)CCC314 (stereo not given in full)	0.7	0.7	2.3		2.1	1.5	45	2.7	16.7	7.8	21				
Oc1ccc2c3c1O[C@H]1c4[nH]c(-c5ccccc5)c(-c5ccccc5)c4C[C@@]4(O)C(C2)N(CC2CC2)CCC314 (stereo not given in full)	1	1				1.4								1.2	1.1
Oc1ccc2c3c1O[C@H]1c4[nH]ccc4C[C@@]4(O)C(C2)N(CC2CC2)CCC314 (stereo not given in full)	0.17	0.03		3.2								0.65	3.2		
Cc1[nH]c2c(c1C)C[C@@]1(O)C3Cc4ccc(O)c5c4C1(CCN3CC1CC1)[C@H]2O5 (stereo not given in full)	7	5	1.5	14.8	1.4	7.7	22	0.41	53.7	95	39				
Cc1c(CC(C)C)[nH]c2c1C[C@@]1(O)C3Cc4ccc(O)c5c4C1(CCN3CC1CC1)[C@H]2O5 (stereo not given in full)			380	3.3	380	32									
